The full list was thinned out, with hits kept by preference.
T cruzi growth-1: T. cruzi intracellular proliferation inhibitors, primary screen, cell-based, beta-gal Tulahuen parasites, NIH3T3 host, luminescence | T. cruzi beta-gal in NIH3T3, GalScreen luminescence, 90 h | inhibition, % at 8.34 µM | hit rate 5.9% among 77,000;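 active = mean inhibition above about 93%, with at least 55% of replicates each passing it, limit read from the data, passing the limit was not always enough; inconclusive = only one of those two conditions holds; inactive = neither condition holds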
IDH1 R132H inh: inhibitors of IDH1 R132H reductase, primary screen, biochemical, plate reader, single point. Isocitrate dehydrogenase [NADP] cytoplasmic (Homo sapiens), O75874. AID 624101, 2012. hit rate 0.18% among 70,000. inhibition, % at 10 µM. diaphorase/resazurin fluorescence, 60 min; in the data active = inhibition above about 34%; inconclusive = no clear call, values can overlap the other calls; inactive = below about 11%;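 note: 0% = DMSO and 100% = no enzyme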
KDM4C inh: inhibitors of GASC-1 (KDM4C) histone demethylase, primary screen, biochemical, single concentration HTS. inhibition, % at 12.5 µM. hit rate 0.15% among 96,000. GST-KDM4C 2-372, H3K9me3 peptide, LANCE TR-FRET;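 active = mean replicate inhibition above about 25%, with at least 55% of replicates also reaching it, limit read from the data, passing the limit was not always enough; inconclusive = only one of those two conditions met; inactive = neither condition met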
Target sequence (Q9H3R0 2-372 limits assumed): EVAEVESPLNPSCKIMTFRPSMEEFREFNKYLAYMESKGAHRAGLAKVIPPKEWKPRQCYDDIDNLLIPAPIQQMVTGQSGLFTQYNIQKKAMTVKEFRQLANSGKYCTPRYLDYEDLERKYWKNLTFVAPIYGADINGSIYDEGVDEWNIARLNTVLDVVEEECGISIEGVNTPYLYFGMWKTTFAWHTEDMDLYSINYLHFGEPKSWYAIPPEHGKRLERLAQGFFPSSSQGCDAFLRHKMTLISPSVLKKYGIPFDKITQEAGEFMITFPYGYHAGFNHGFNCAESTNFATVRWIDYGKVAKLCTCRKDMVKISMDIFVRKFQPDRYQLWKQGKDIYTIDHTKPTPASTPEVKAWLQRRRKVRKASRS
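Test system – GST-tagged GASC-1 (JMJD2C) catalytic fragment, aa 2-372 · Medium – HEPES buffer, pH 7.5, plus ascorbate · Reagent – H3K9me3 peptide with Fe(II)/2OG · Compound – one test concentration per compound · Timing – 30 min reaction, 60 min detection, RT · Technique – TR-FRET with Eu antibody and ULight streptavidin, EDTA stop · Read-out basis – inhibition from TR-FRET ratio decrease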
T cruzi growth-2: T. cruzi intracellular proliferation inhibitors, confirmation, cell-based, NIH3T3 host, beta-gal parasite, luminescence, cherry-pick; shares compounds with T cruzi growth-1; T. cruzi beta-gal in NIH3T3, GalScreen luminescence, 90 h; inhibition, % at 8.35 µM; hit rate 72% among 5,600;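 active = mean replicate inhibition above about 95% and at least 55% of replicates individually reaching it, limit read from the data; inconclusive = only one of the two criteria is met; inactive = neither criterion is met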
T cruzi growth-3: inhibitors of intracellular T. cruzi replication, confirmation, NIH3T3 host cells, beta-gal parasites, cherry-pick, set 2. shares compounds with T cruzi growth-1. T. cruzi beta-gal in NIH3T3, GalScreen luminescence, 90 h. inhibition, % at 2.09 µM. hit rate 21% among 5,600. AID 651740, 2012;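 active = mean inhibition above about 95%, with at least 55% of replicates also reaching it, limit read from the data; inconclusive = meets just one of the two conditions; inactive = meets neither condition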;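 note: plate controls were neutral control median for no effect and positive control median for full effect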
3T3 cytotox: cytotoxicity in mouse NIH/3T3 fibroblasts, confirmation, cytotoxicity control for T. cruzi proliferation inhibitor project, cell-based, cherry-pick, single point | shares compounds with T cruzi growth-1 | NIH/3T3 viability, CellTiter-Glo ATP luminescence, 90 h | cytotoxicity (signal decrease), % at 8.35 µM | hit rate 14% among 5,600;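 active = mean signal decrease across replicates above about 35% based on untreated-well scatter, with enough replicates individually passing, limit read from the data; inconclusive = no rule stated though some were filed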;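 note: 0% = median of neutral control wells and 100% = median of positive control wells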
NIH3T3 tox 2: NIH/3T3 fibroblast cytotoxicity, confirmation, cytotoxicity control, cell-based, cherry-pick, single point, set 2; AID 651744, 2012; NIH/3T3 viability, CellTiter-Glo ATP luminescence, 90 h; shares compounds with T cruzi growth-1; hit rate 56% among 5,600; inhibition, % at 24.9 µM;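 active = mean loss of cell viability signal at or above a set limit, and enough replicates individually reaching it; inconclusive = meets only the mean limit or only the replicate share; inactive = meets neither condition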;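 note: 0% = median of neutral control wells and 100% = median of positive control wells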
* marks the source's active call; other numbers are inactive results; ? = inconclusive; . = no result shown.

SMILES | T cruzi growth-1 | IDH1 R132H inh | KDM4C inh | T cruzi growth-2 | T cruzi growth-3 | 3T3 cytotox | NIH3T3 tox 2
CCS(=O)(=O)N1CCCCN2[C@H](C1)[C@H](c1ccc(-c3ccccc3F)cc1)[C@@H]2CO | 92 | . | -1 | . | . | . | .
C[C@@H]1CCCCO[C@@H](CN(C)C(=O)NC2CCCCC2)[C@@H](C)CN([C@@H](C)CO)C(=O)c2cc(N(C)C)ccc2O1 | -5 | -4 | 4 | . | . | . | .
Cc1sc2ncnc(SCC(=O)Nc3ccc(-c4nc5ccccc5s4)cc3)c2c1C | . | -1 | . | . | . | . | .
C[C@H]1CN([C@@H](C)CO)S(=O)(=O)c2ccc(C#Cc3ccncc3)cc2O[C@@H]1CN(C)C(=O)C1CC1 | 66 | . | 3 | . | . | . | .
COc1ccc(CN(C)C[C@H]2OCCCC[C@@H](C)Oc3ccc(NC(=O)C4CCCCC4)cc3C(=O)N([C@@H](C)CO)C[C@H]2C)cc1 | 105* | 1 | 0 | 84 | 47 | 6 | 76*
C[C@H]1CN([C@@H](C)CO)C(=O)c2cc(NC(=O)NC3CCCCC3)ccc2O[C@@H]1CN(C)Cc1ccc2c(c1)OCO2 | -23 | 1 | 0 | . | . | . | .
Cc1ccccc1S(=O)(=O)N1CC[C@@H]2[C@H]1c1cc(-c3cccc(C#N)c3)ccc1N[C@@H]2CO | 24 | . | -2 | . | . | . | .
CC(C)CC#Cc1ccc2c(c1)O[C@@H](CN(C)S(C)(=O)=O)[C@@H](C)CN([C@H](C)CO)S2(=O)=O | 54 | -2 | 0 | . | . | . | .
COCC(=O)N1CCCCN2[C@@H](CO)[C@H](c3ccc(-c4ccccc4)cc3)[C@@H]2C1 | 89 | . | 0 | . | . | . | .
CCc1ccccc1NC(=O)CSc1nc2ccccc2c(=O)n1-c1ccccc1Cl | . | 0 | . | . | . | . | .
COc1cc(OC)c(-c2c(OC)cc(OC)cc2OC)c(OC)c1 | . | 0 | . | . | . | . | .
Cc1cccc(-c2ccc([C@H]3[C@H](CO)N4CCCCN(Cc5cncnc5)C[C@@H]34)cc2)c1 | 103* | . | 0 | 100* | 75 | 9 | 11
C[C@@H]1CN([C@@H](C)CO)C(=O)c2cc(C3=CCCC3)cnc2O[C@H]1CN(C)C(=O)Nc1ccc(C(F)(F)F)cc1 | 99* | 2 | 2 | 102* | 56 | 21 | 6
NC(=O)c1ccccc1NC(=O)CCCN1C(=O)c2ccccc2C1=O | . | 0 | . | . | . | . | .
C/C=C/c1ccc2c(c1)O[C@H](CN(C)C(=O)Nc1cc(F)ccc1F)[C@@H](C)CN([C@H](C)CO)S2(=O)=O | 28 | 3 | -2 | . | . | . | .
OC[C@H]1Nc2ccc(C#Cc3ccc(F)cc3)cc2[C@H]2[C@@H]1CCN2Cc1nccs1 | 103* | . | 0 | 107* | 102* | 15 | 106*
Cc1ccc(NC(=O)C(C)Sc2nnc(C)s2)cc1 (centres undefined) | . | -1 | . | . | . | . | .
O=C(CSc1nnc(-c2cccc([N+](=O)[O-])c2)n1-c1ccccc1)Nc1ccc(F)cc1 | . | 0 | . | . | . | . | .
CC(C)CC#Cc1ccc2c(c1)O[C@H](CN(C)C(=O)Nc1ccccc1F)[C@H](C)CN([C@H](C)CO)S2(=O)=O | 85 | -5 | -2 | . | . | . | .
C[C@H]1CCCCO[C@H](CN(C)Cc2ccncc2)[C@@H](C)CN([C@@H](C)CO)C(=O)c2cc(NC(=O)Cc3ccccc3)ccc2O1 | 81 | . | 0 | . | . | . | .
CN(C)CC(=O)N1[C@H](C#N)[C@@H](c2ccc(C#CC3CCCC3)cc2)[C@@H]1CO | ? | . | 2 | 85 | 22 | 3 | 105*
C[C@H]1CCCCO[C@H](CN(C)C(=O)Cc2ccccc2)[C@@H](C)CN([C@@H](C)CO)C(=O)c2cc(NC(=O)Nc3ccc(F)cc3)ccc2O1 | 101* | 1 | -1 | 106* | -42 | -16 | 20
C/C=C/c1ccc2c(c1)O[C@H](CN(C)Cc1cccc(F)c1)[C@@H](C)CN([C@@H](C)CO)S2(=O)=O | . | -6 | -1 | . | . | . | .
C[C@@H]1CCCCO[C@H](CN(C)C(=O)Nc2ccc(C(F)(F)F)cc2)[C@@H](C)CN([C@@H](C)CO)C(=O)c2cc(NC(=O)Nc3ccc(C(F)(F)F)cc3)ccc2O1 | 112* | -2 | -1 | 108* | 115* | 2 | ?
CCCNC(=O)N1[C@H](CO)[C@H](c2ccccc2)[C@@H]1CNC(=O)c1cccc(F)c1 | 98* | . | 0 | 86 | 33 | 0 | 37
SMILES | T cruzi growth-1 | IDH1 R132H inh | KDM4C inh | T cruzi growth-2 | T cruzi growth-3 | 3T3 cytotox | NIH3T3 tox 2
CCCC#Cc1ccc2c(c1)O[C@H](CN(C)C(=O)C1CCC1)[C@H](C)CN([C@H](C)CO)S2(=O)=O | ? | . | 0 | ? | 62 | 29 | 57*
C/C=C/c1ccc2c(c1)O[C@@H](CN(C)C(=O)Nc1ccc(C(F)(F)F)cc1)[C@H](C)CN([C@H](C)CO)S2(=O)=O | 112* | 3 | 0 | 94 | 103* | 43* | 55*
Cc1cc(S(=O)(=O)NC2CCCCC2)ccc1OCC(=O)O | . | 0 | . | . | . | . | .
CC(=O)N(C)C[C@H]1Oc2cc(C#CC3CCCC3)ccc2S(=O)(=O)N([C@@H](C)CO)C[C@@H]1C | 93 | . | 2 | . | . | . | .
Cc1ccc(C(O)(CO)CO)c(O)c1 | . | 0 | . | . | . | . | .
O=C(N/N=C/[C@@H](O)[C@@H](O)[C@H](O)[C@H](O)CO)c1ccccc1O | . | 0 | . | . | . | . | .
Cc1noc(C)c1NC(=O)N1C[C@@H](O)COC[C@@H]2O[C@@H](CC(=O)NCC3CC3)CC[C@H]21 | 77 | . | 1 | . | . | . | .
C[C@H](CO)N1C[C@H](C)[C@@H](CN(C)Cc2cccnc2)Oc2cc(-c3cncnc3)ccc2S1(=O)=O | 36 | . | -2 | . | . | . | .

Screens from PubChem.
